How the values were obtained:
Oryctolagus cuniculus [1] = species on record: Oryctolagus cuniculus; assay: Ratio of Ki for DAT in rabbit striatal membrane to Ki for SERT in rabbit cortical membrane; format: cell membranes
Summary of the method: (§1)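 Ratio of the radioligand-binding Ki values from rabbit membranes: DAT ([3H]WIN 35,428, striatum) or NET ([3H]nisoxetine, cortex) Ki divided by SERT ([3H]paroxetine, cortex) Ki.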

[2] = Displacement of [3H]-WIN 35,428 from DAT in rabbit striatal membrane; format: cell membranes, Oryctolagus cuniculus, Striatum
Summary of the method: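 Rabbit striatal membranes (0.2 mg protein) in 50 mM Tris-HCl pH 7.4, 120 mM NaCl, 5 mM KCl with 0.5–2 nM [3H]WIN 35,428 (Kd 6.1 nM), 2 h at 4 °C; dopamine defines nonspecific binding; filtration over polyethylenimine-soaked GF/C filters, scintillation counting; ≥7 concentrations; Ki via Cheng-Prusoff, mean ± s.e.m. of three experiments in duplicate.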

Oryctolagus cuniculus [3] = species on record: Oryctolagus cuniculus; assay: Ratio of Ki for NET in rabbit cortical membrane to Ki for SERT in rabbit cortical membrane; format: cell membranes; summary of the method: as §1
[4] = Displacement of [3H]-paroxetine from SERT in rabbit cortical membrane; format: cell membranes, Oryctolagus cuniculus
Summary of the method: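 Competition against [3H]paroxetine (Kd 56.00 pM) on rabbit frontal cortex membranes, in duplicate, at least seven test concentrations from ethanol stocks diluted in Tris-HCl saline buffer; filtration and scintillation counting; Ki calculated by Cheng-Prusoff, mean ± s.e.m. of three independent experiments.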

[5] = Displacement of [3H]-Nisoxetine from NET in rabbit cortical membrane; format: cell membranes, Oryctolagus cuniculus

Row | SMILES | Ratio Ki (Oryctolagus cuniculus [1]) | Ki [2] [nM] | Ratio Ki (Oryctolagus cuniculus [3]) | Ki [4] [nM] | Ki [5] [nM]
1 | Fc1ccc(CO/N=C2/CNCCC2c2ccc(C(F)(F)F)cc2)cc1 (configuration not stated) | > 1000 | > 100000 | 96 | 96.8 | 9300
2 | Fc1ccc(CO/N=C2/CNCCC2c2ccc(F)cc2)cc1 (racemic) | 329 | 9460 | 466 | 28.7 | 13400
3 | Fc1ccc(CO/N=C2\CNCCC2c2ccc(F)cc2)cc1 (racemic) | 10 | 3190 |  | 306 | 
4 | Fc1ccc(C2CCNC/C2=N/OCc2ccc(C(F)(F)F)cc2)cc1 (racemic) | > 1000 | > 100000 | 198 | 98.4 | 19500
5 | Fc1ccc(C2CCNC/C2=N\OCc2ccc(C(F)(F)F)cc2)cc1 (racemic) | 45 | 6200 |  | 139 | 
6 | Fc1ccc(C2CCNC/C2=N/OCc2ccccc2Cl)cc1 (racemic) | 571 | 12900 | 496 | 22.6 | 11200
7 | Fc1ccc(C2CCNC/C2=N\OCc2ccccc2Cl)cc1 (racemic) | 47 | 3800 |  | 81.1 | 
8 | Fc1ccc(CO/N=C2\CNCCC2c2ccc(C(F)(F)F)cc2)cc1 (racemic) | 7 | 2800 |  | 396 | 
9 | FC(F)(F)c1ccc(C2CCNC/C2=N/OCc2ccccc2Cl)cc1 (racemic) | > 9000 | > 100000 | 972 | 10.3 | 10000
10 | FC(F)(F)c1ccc(C2CCNC/C2=N\OCc2ccccc2Cl)cc1 (racemic) | 43 | 4200 |  | 96.6 | 
11 | CNCCC(Oc1ccccc1OC)c1ccccc1 (configuration not stated) [NISOXETINE] |  |  |  |  | 3.5
12 | Fc1ccc([C@@H]2CCNC[C@H]2COc2ccc3c(c2)OCO3)cc1 [PAROXETINE] | 2480 | 769 | 258 | 0.31 | 80
13 | CNCC[C@@H](Oc1ccc(C(F)(F)F)cc1)c1ccccc1 [R-FLUOXETINE] | 670 | 4000 | 105 | 5.8 | 609
14 | Fc1ccc(C(OCCN2CCN(CCCc3ccccc3)CC2)c2ccc(F)cc2)cc1 [VANOXERINE] |  | 1.5 |  |  | 
